# Compound activity: PubChem BioAssay, several laboratories
# TLR4 MyD88 comp = TLR4-MyD88 interaction inhibition in cells | inhibition, % at 8.4 µM | AID 861 | O00206+Q99836 | hit rate 0.18% among 200,000 | HeLa CL3-4 TLR4/MyD88 BLA complementation, FRET ratio; in the data active = inhibition above about 25%;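 note: 0% = vehicle and 100% = reference inhibitor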
# Hsp70 activator = Hsp70 transcriptional activation, primary screen | hit rate 0.04% among 200,000 | activation, % at 10 µM | HeLa Hsp70 promoter luciferase reporter, luminescence; scaled: vehicle 0, proteasome-inhibitor control 100%;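 active = activation above the mean across all tested compounds plus 3 SD, cutoff set per campaign, cut at about 5.5% in these data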;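 note: 100% = MG132 at 30 µM as the positive control and 0% = DMSO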
# b-catenin transl = beta-catenin nuclear translocation modulation | HeLa beta-catenin nuclear translocation, immunofluorescence imaging | nuclear translocation activity, % at 5 µM | hit rate 0.3% among 190,000;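 active = nuclear translocation activity above 50% at 5 µM, with a well cell count of 50 or more; inconclusive = wells under 50 cells across six images, flagged as toxic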;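 note: per-cell ratio of nuclear to cytoplasmic median beta-catenin stain intensity; plate controls were DMSO negative control for no effect and GSK-3 inhibitor IX positive control for full effect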
#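 Signal – beta-catenin immunofluorescence imaging with DAPI · Test system – human HeLa cell line · Dosing – 5 µM primary single dose, 0.1% DMSO, 0.02–20 µM confirmation series · Measure – % activation, nuclear-to-cytoplasmic median beta-catenin signal ratio per cell · Incubation – 24 h compound exposure at 37°C, 5% CO2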
# MT stabilize HCS = stabilizes microtubules in HeLa cells. HeLa tubulin immunostaining HCS, 24 h; share of cells brighter than vehicle mean+2SD. % tubulin-high responders, % at 10 µM. hit rate 0.83% among 200,000;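 active = plate Z-score above 3 for both tubulin-high and condensed-nucleus cell shares, with cell loss under 80%, at 10 µM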;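 note: anti alpha tubulin signal scored within the nucleus-defined area of each cell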
# TLR9-MyD88 block = inhibitors of human TLR9-MyD88 binding. Q9NR96+Q99836. CHO BLA complementation TLR9-MyD88, CCF4 FRET ratio. inhibition, % at 4.98 µM. hit rate 0.21% among 340,000;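 active = inhibition above the mean over all tested compounds plus 3 SD, cut at about 21% in these data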;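 note: 0% = DMSO only wells and 100% = clavulanate BLA inhibitor control wells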
# NOD2 RIPK2 PPI = blocks binding of human NOD2 to RIPK2 | CHO BLA complementation NOD2-RIPK2, CCF4 ratio | inhibition, % at 4.98 µM | hit rate 0.38% among 360,000 | AID 624267; in the data active = inhibition above about 21%;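 note: 0% = vehicle only and 100% = reference blocker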
# Target sequence (O43353 whole entry, looked up): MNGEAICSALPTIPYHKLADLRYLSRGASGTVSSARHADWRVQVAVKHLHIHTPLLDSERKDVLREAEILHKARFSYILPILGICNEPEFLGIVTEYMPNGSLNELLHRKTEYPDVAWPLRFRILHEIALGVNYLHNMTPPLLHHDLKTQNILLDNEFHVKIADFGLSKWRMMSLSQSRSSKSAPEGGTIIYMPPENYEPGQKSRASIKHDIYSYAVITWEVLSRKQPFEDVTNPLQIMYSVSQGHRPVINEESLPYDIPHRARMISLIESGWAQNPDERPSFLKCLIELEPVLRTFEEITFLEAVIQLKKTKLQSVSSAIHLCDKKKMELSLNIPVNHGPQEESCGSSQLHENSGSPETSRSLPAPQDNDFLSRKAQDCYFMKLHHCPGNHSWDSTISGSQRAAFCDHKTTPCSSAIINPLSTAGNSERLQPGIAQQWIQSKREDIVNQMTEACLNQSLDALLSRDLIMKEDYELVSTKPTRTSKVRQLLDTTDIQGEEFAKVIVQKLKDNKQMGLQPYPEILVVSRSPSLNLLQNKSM
# TLR4-MyD88 conf = TLR4-MyD88 interaction inhibition confirmed. shares compounds with TLR4 MyD88 comp. HeLa CL3-4 BLA complementation, CCF4 FRET ratio. inhibition, % at 8.4 µM. hit rate 50% among 350;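 active = mean inhibition across three repeat runs above about 25% carried over from the earlier screen, limit read from the data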;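 note: plate controls were DMSO only for no effect and clavulanic acid blocking BLA at full dose for full effect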
# BLA inhibitor ct = beta-lactamase inhibition flagged in TLR4-MyD88 counter-screen; shares compounds with TLR4 MyD88 comp; HeLa BLA reporter, CCF4 FRET ratio; inhibition, % at 8.4 µM; hit rate 63% among 350;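 active = mean inhibition over three repeats above about 26% taken from the earlier screen, limit read from the data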;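 note: HeLa cells stably expressing beta-lactamase reporter as counterscreen for TLR4-MyD88 inhibitors; 0% = DMSO and 100% = clavulanic acid full inhibition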
# TLR9-MyD88 conf = TLR9-MyD88 interaction inhibition, confirmation | shares compounds with TLR9-MyD88 block | CHO TLR9/MyD88 BLA complementation, CCF4 FRET ratio | inhibition, % at 4.98 µM | hit rate 51% among 680;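 active = mean inhibition across three repeats above about 21% taken from the earlier screen, limit read from the data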;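 note: blue over green emission ratio reports constitutive TLR9 MyD88 association via BLA complementation; 0% = DMSO vehicle wells and 100% = clavulanate BLA inhibitor wells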
# BLA counter-1 = non-selective beta-lactamase inhibitors in TLR9-MyD88 counter-screen; shares compounds with TLR9-MyD88 block; CHO-BLA cells, CCF4 FRET ratio, BLA reporter; inhibition, % at 4.98 µM; hit rate 7% among 680;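 active = mean inhibition above a 50% cutoff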;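 note: counterscreen of TLR9-MyD88 hits on CMV-driven BLA in CHO-K1 cells; 0% = DMSO alone and 100% = clavulanate blocking BLA; higher means less blue over green ratio so more BLA blockade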
# TLR9 CHO cytotox = counter-screen for TLR9-MyD88 inhibitors: cytotoxicity in CHO cells; shares compounds with TLR9-MyD88 block; luminescence; inhibition, % at 4.98 µM; hit rate 39% among 680; in the data active = inhibition above about 11%
# NOD2 RIPK2 conf = NOD2-RIPK2 interaction inhibition confirmed. inhibition, % at 4.98 µM. shares compounds with NOD2 RIPK2 PPI. hit rate 70% among 1,200. CHO cells, NOD2-RIPK2 BLA complementation, CCF4 FRET;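 active = mean inhibition across replicates above a set limit taken from the earlier primary screen, cut at about 21% in these data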;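 note: 0% = DMSO-only wells and the high end = clavulanate BLA-blocked wells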
# BLA counter-2 = hits BLA reporter in NOD2-RIPK2 inhibitor counterscreen. shares compounds with NOD2 RIPK2 PPI. CHO BLA reporter, CCF4 FRET ratio. inhibition, % at 4.98 µM. hit rate 57% among 1,200. AID 624371;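 active = mean inhibition above the low-control mean inhibition plus three low-control SD, cut at about 11% in these data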;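 note: 0% = DMSO only wells and 100% = clavulanate high control wells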
# * hit, by the source's call; ? = inconclusive; nt = no result given. An excerpt weighted towards active compounds, which were near 1% of everything screened.
SMILES,TLR4 MyD88 comp,Hsp70 activator,b-catenin transl,MT stabilize HCS,TLR9-MyD88 block,NOD2 RIPK2 PPI,TLR4-MyD88 conf,BLA inhibitor ct,TLR9-MyD88 conf,BLA counter-1,TLR9 CHO cytotox,NOD2 RIPK2 conf,BLA counter-2
COc1ccc(C2=CC(c3ccc(Cl)cc3)n3cnnc3N2)cc1OC (stereo unspecified),39*,0,-3,4,50*,47*,26*,49*,-4,1,6,2,-8
CC(OC(=O)c1cccc(S(=O)(=O)N(C)C)c1)C(=O)NCC(=O)Nc1ccc(F)c(F)c1F (stereo unspecified),nt,nt,nt,nt,-1,-6,nt,nt,nt,nt,nt,nt,nt
Cc1ccc(NC(=O)CSC(C)C(=O)OCC(=O)N2CCN(C(=O)c3ccco3)CC2)cc1 (stereo unspecified),nt,nt,nt,nt,-10,-4,nt,nt,nt,nt,nt,nt,nt
O=C(C1=NN(c2ccccc2)C2C(=O)N(c3ccccc3Cl)C(=O)C12)c1ccccc1 (stereo unspecified),38*,0,0,7,28*,42*,21,27*,17,16,-3,47*,48*
Cc1ccc2c(c1)c(N=O)c(O)n2Cc1ccc(Cl)cc1,17,0,1,2,13,1,nt,nt,nt,nt,nt,nt,nt
COc1cc2c(cc1OC)CN(C(=O)c1cccs1)CC2,-4,0,-2,3,-4,-5,nt,nt,nt,nt,nt,nt,nt
CC(C)CNC(=O)COC(=O)c1c2c(nc3ccccc13)/C(=C/c1cccs1)CC2,45*,0,1,3,32*,38*,43*,71*,41*,49,9,65*,73*
CC(C)(C)c1ccc(C(=O)Nc2cccc3c(=O)[nH][nH]c(=O)c23)cc1,29*,-1,0,2,35*,50*,28*,51*,18,22,3,42*,48*
Oc1c(Cl)cc(Cl)cc1/C=C/c1ccc2cccc(O)c2n1,34*,1,-2,5,27*,37*,19,43*,20,18,-8,47*,54*
Nc1ccc2c(C(F)(F)F)cc(=O)oc2c1,49*,0,-2,2,55*,51*,41*,66*,36*,41,-1,64*,68*
Cc1ccc(C(=O)OCn2ncc(Cl)c(Cl)c2=O)cc1,55*,88*,0,3,30*,66*,62*,18,27*,26,98*,85*,8
Cn1c(NCc2ccc3occc3c2)nc2cc(-c3cccc(C(F)(F)F)c3)sc2c1=O,nt,nt,nt,nt,nt,7,nt,nt,nt,nt,nt,nt,nt
Cc1cc(C)cc(NC(=O)/C=C/c2ccc([N+](=O)[O-])s2)c1,2,0,4,7,-1,9,nt,nt,nt,nt,nt,nt,nt
Cc1cccc(C)c1NC(=O)c1csc(COCCO)n1,nt,nt,nt,nt,nt,7,nt,nt,nt,nt,nt,nt,nt
O=[N+]([O-])c1ccc(N/N=C\c2cccn2-c2ccccc2)nc1,41*,0,2,7,34*,46*,40*,62*,-14,29,9,52*,54*
O=C(Nc1ccc2nc3n(c(=O)c2c1)CCCCC3)c1cc([N+](=O)[O-])ccc1F,nt,nt,nt,nt,-8,15,nt,nt,nt,nt,nt,nt,nt
CC(=O)Nc1nc2n(n1)C(c1ccc(F)cc1)C=C(c1ccccc1)N2 (stereo unspecified),34*,-1,-3,2,41*,41*,36*,56*,7,8,4,-1,3
Nc1c(C(=O)Nc2nc3ccccc3s2)sc2nc(-c3cccs3)ccc12,65*,1,24,10,25*,-8,48*,77*,48*,48,42*,nt,nt
CCOC(=O)c1ccccc1NC(=O)CN(c1ccccc1OCC)S(C)(=O)=O,-10,0,1,6,-1,-1,nt,nt,nt,nt,nt,nt,nt
CCC(=O)OCCNc1cc(Sc2nc3ccccc3[nH]2)c2nonc2c1[N+](=O)[O-],29*,0,-1,2,56*,80*,20,-10,nt,nt,nt,93*,48*
O=[N+]([O-])c1ccc(-c2nc(-c3cccs3)c(-c3cccs3)[nH]2)cc1,28*,0,nt,3,31*,33*,23,49*,17,20,4,36*,37*
COc1ccc(-c2ccc3c(N)c(C(=O)c4cccc(OC)c4)sc3n2)cc1,31*,0,nt,1,12,25*,28*,57*,nt,nt,nt,45*,56*
CCOc1ccc(/C=C/[N+](=O)[O-])c2ccccc12,27*,1,2,3,14,58*,22,-24,nt,nt,nt,91*,7
CCO[C@H]1OC(C(=O)N2CCN(Cc3ccc4c(c3)OCO4)CC2)=C[C@@H](c2cn(C(C)=O)c3ccccc23)[C@@H]1CCCO,4,0,0,4,1,1,nt,nt,nt,nt,nt,nt,nt
CN(C)CCCN1C(=O)c2cccc3c([N+](=O)[O-])ccc(c23)C1=O,86*,1,-2,1,70*,82*,86*,109*,55*,72*,95*,90*,77*
CCS(=O)(=O)CCSc1nc2ccccc2s1,-7,0,-3,3,3,-8,nt,nt,nt,nt,nt,nt,nt
Cc1ccc(-n2ncc(Br)c(Br)c2=O)cc1,27*,5,0,2,24*,32*,22,8,27*,18,101*,45*,8
Cc1ccc([C@H]2C[C@H](n3cc(C4CC4)nn3)[C@@H](O)CN2C(=O)C2CCCCC2)cc1,nt,nt,nt,nt,-3,-8,nt,nt,nt,nt,nt,nt,nt
CCc1c(C)c2ccc(OCC(=O)NCC3CCC(C(=O)O)CC3)c(C)c2oc1=O (stereo unspecified),nt,nt,nt,nt,-4,-18,nt,nt,nt,nt,nt,nt,nt
CCN(CC)c1ccc(/C=c2\sc3nc4ccccc4n3c2=O)c(O)c1,30*,0,1,4,34*,37*,20,50*,21*,37,8,46*,56*
